Laboratory results taken from ChEMBL document CHEMBL1134445, “Design and synthesis of potent C(2)-symmetric diol-based HIV-1 protease inhibitors: effects of fluoro substitution” (J Med Chem, 2001).

Tests used:
[1] = target: Human immunodeficiency virus type 1 protease (Human immunodeficiency virus 1) (UniProt Q72874); assay: Anti-HIV-1 activity against mutant HIV-1 in MT-4 cells (mutation selected with ritonavir); assay type: functional, cell-based; conditions: MT4
Outline: (§1)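 Resistant HIV-1 IIIb raised in MT4 cells: started at sub-ED50 drug with 20-50 TCID50 virus, p24 in supernatant tracked, cell-free virus passaged at 5-fold rising drug levels until growing above 50-fold wild-type ED50; these supernatants served as stocks. ED50 then determined in MT4 cells by XTT cytopathic-effect assay.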

[2] = target: Human immunodeficiency virus type 1 protease (Human immunodeficiency virus 1) (UniProt Q72874); assay: Anti-HIV-1 activity against mutant HIV-1 in MT-4 cells (mutation selected with nelfinavir); assay type: functional, cell-based; conditions: MT4; outline: as §1
[3] = target: Human immunodeficiency virus type 1 protease (Human immunodeficiency virus 1) (UniProt Q72874); assay: Anti-HIV-1 activity against mutant HIV-1 in MT-4 cells (mutation selected with compound 1); assay type: functional, cell-based; conditions: MT4; outline: as §1
[4] = target: Human immunodeficiency virus type 1 protease (Human immunodeficiency virus 1) (UniProt Q72874); assay: Anti-HIV-1 activity against Wild type virus in MT-4 cells; assay type: functional, cell-based; conditions: MT4
Outline: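 MT4 cells infected with HIV-1; in vitro antiviral ED50 derived from colorimetric XTT read-out of virus cytopathic effect.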

[5] = target: Human immunodeficiency virus type 1 protease (Human immunodeficiency virus 1, UniProt Q72874); assay: Inhibitory concentration against HIV-1 protease
Outline: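 Recombinant HIV-1 protease, cloned and expressed in Escherichia coli; inhibition measured by fluorometric assay and reported as Ki.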

[6] = target: Human immunodeficiency virus type 1 protease (Human immunodeficiency virus 1) (UniProt Q72874); assay: Anti-HIV-1 activity against mutant HIV-1 in MT-4 cells (mutation selected with saquinavir); assay type: functional, cell-based; conditions: MT4; outline: as §1
[7] = test system: Human immunodeficiency virus 1; assay: Anti-HIV-1 activity against Wild type virus. in MT-4 cells; assay type: functional; conditions: Human immunodeficiency virus 1, MT4; read-out: ED50 (the source's name)
Outline: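 Antiviral ED50 determined in MT4 cells infected with HIV-1; cytopathogenic effect read out by colorimetric XTT assay.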

O=C(NC1c2ccccc2C[C@H]1O)[C@H](OCc1ccc(F)cc1)[C@H](O)[C@@H](O)[C@@H](OCc1ccc(F)cc1)C(=O)N[C@H]1c2ccccc2C[C@H]1O (some centres undefined)
ED50 [1]: 1.13 µM
ED50 [2]: 0.56 µM
ED50 [3]: 1.13 µM
ED50 [4]: 0.25 µM
Ki [5]: 0.00539 µM

O=C(NC1c2ccccc2C[C@H]1O)[C@H](OCc1c(F)cccc1F)[C@H](O)[C@@H](O)[C@@H](OCc1c(F)cccc1F)C(=O)N[C@H]1c2ccccc2C[C@H]1O (some centres undefined)
ED50 [1]: 1.39 µM
ED50 [6]: 0.13 µM
ED50 [2]: 0.25 µM
ED50 [3]: 0.31 µM
ED50 [4]: 0.06 µM
Ki [5]: 0.00164 µM

CNC(=O)[C@@H](NC(=O)[C@H](OCc1ccccc1)[C@H](O)[C@@H](O)[C@@H](OCc1ccccc1)C(=O)N[C@H](C(=O)NC)C(C)C)C(C)C
ED50 [1]: > 15 µM
ED50 [6]: 6.1 µM
ED50 [2]: > 15 µM
ED50 [3]: 8.13 µM
EC50 [7]: 1.32 µM
Ki [5]: 0.0008 µM

CNC(=O)[C@@H](NC(=O)[C@H](OCc1cc(F)cc(F)c1)[C@H](O)[C@@H](O)[C@@H](OCc1cc(F)cc(F)c1)C(=O)N[C@H](C(=O)NC)C(C)C)C(C)C
ED50 [1]: 1.4 µM
ED50 [6]: 1.64 µM
ED50 [2]: 0.34 µM
ED50 [3]: 1.32 µM
ED50 [4]: 0.42 µM
Ki [5]: 0.00198 µM

O=C(NC1c2ccccc2C[C@H]1O)[C@H](OCc1ccccc1)[C@H](O)[C@@H](O)[C@@H](OCc1ccccc1)C(=O)N[C@H]1c2ccccc2C[C@H]1O (some centres undefined)
ED50 [1]: 1.28 µM
ED50 [6]: 0.07 µM
ED50 [2]: 0.1 µM
ED50 [3]: 0.46 µM
ED50 [4]: 0.1 µM
Ki [5]: 0.00122 µM

O=C(NC1c2ccccc2C[C@H]1O)[C@H](OCc1cccc(F)c1F)[C@H](O)[C@@H](O)[C@@H](OCc1cccc(F)c1F)C(=O)N[C@H]1c2ccccc2C[C@H]1O (some centres undefined)
ED50 [1]: 0.88 µM
ED50 [6]: 0.05 µM
ED50 [2]: 0.06 µM
ED50 [3]: 0.24 µM
ED50 [4]: 0.03 µM
Ki [5]: 0.004 µM

CNC(=O)[C@@H](NC(=O)[C@H](OCc1cccc(F)c1F)[C@H](O)[C@@H](O)[C@@H](OCc1cccc(F)c1F)C(=O)N[C@H](C(=O)NC)C(C)C)C(C)C
ED50 [1]: 2.26 µM
ED50 [6]: 1.11 µM
ED50 [2]: 0.34 µM
ED50 [3]: 1.54 µM
ED50 [4]: 0.66 µM
Ki [5]: 0.00128 µM

O=C(NC1c2ccccc2C[C@H]1O)[C@H](OCc1ccccc1F)[C@H](O)[C@@H](O)[C@@H](OCc1ccccc1F)C(=O)N[C@H]1c2ccccc2C[C@H]1O (some centres undefined)
ED50 [1]: 0.51 µM
ED50 [6]: 0.08 µM
ED50 [2]: 0.21 µM
ED50 [3]: 0.27 µM
ED50 [4]: 0.05 µM
Ki [5]: 0.00326 µM

CNC(=O)[C@@H](NC(=O)[C@H](OCc1cc(F)ccc1F)[C@H](O)[C@@H](O)[C@@H](OCc1cc(F)ccc1F)C(=O)N[C@H](C(=O)NC)C(C)C)C(C)C
ED50 [1]: 10.9 µM
ED50 [6]: 1.38 µM
ED50 [2]: 1.38 µM
ED50 [3]: 10.7 µM
ED50 [4]: 0.65 µM
Ki [5]: 0.00198 µM

CNC(=O)[C@@H](NC(=O)[C@H](OCc1cccc(F)c1)[C@H](O)[C@@H](O)[C@@H](OCc1cccc(F)c1)C(=O)N[C@H](C(=O)NC)C(C)C)C(C)C
ED50 [1]: 1.69 µM
ED50 [6]: 1.04 µM
ED50 [2]: 1.1 µM
ED50 [3]: 1.84 µM
ED50 [4]: 0.68 µM
Ki [5]: 0.00183 µM

CNC(=O)[C@@H](NC(=O)[C@H](OCc1c(F)cccc1F)[C@H](O)[C@@H](O)[C@@H](OCc1c(F)cccc1F)C(=O)N[C@H](C(=O)NC)C(C)C)C(C)C
ED50 [1]: > 15 µM
ED50 [6]: 8.14 µM
ED50 [2]: 7.14 µM
ED50 [3]: > 15 µM
ED50 [4]: 1.35 µM
Ki [5]: 0.00173 µM

O=C(NC1c2ccccc2C[C@H]1O)[C@H](OCc1ccc(F)cc1F)[C@H](O)[C@@H](O)[C@@H](OCc1ccc(F)cc1F)C(=O)N[C@H]1c2ccccc2C[C@H]1O (some centres undefined)
ED50 [1]: 1.73 µM
ED50 [6]: 0.37 µM
ED50 [2]: 0.25 µM
ED50 [3]: 0.67 µM
ED50 [4]: 0.11 µM
Ki [5]: 0.00165 µM

CNC(=O)[C@@H](NC(=O)[C@H](OCc1ccc(F)cc1F)[C@H](O)[C@@H](O)[C@@H](OCc1ccc(F)cc1F)C(=O)N[C@H](C(=O)NC)C(C)C)C(C)C
ED50 [1]: 1.89 µM
ED50 [6]: 1.17 µM
ED50 [2]: 0.48 µM
ED50 [3]: 3.35 µM
ED50 [4]: 0.72 µM
Ki [5]: 0.00112 µM

CC(C)(C)NC(=O)[C@@H]1C[C@@H]2CCCC[C@@H]2CN1C[C@@H](O)[C@H](Cc1ccccc1)NC(=O)[C@H](CC(N)=O)NC(=O)c1ccc2ccccc2n1
ED50 [1]: 0.01 µM
ED50 [6]: 0.08 µM
ED50 [2]: 0.03 µM
ED50 [3]: 0.01 µM
ED50 [4]: 0.01 µM

Cc1c(O)cccc1C(=O)N[C@@H](CSc1ccccc1)[C@H](O)CN1C[C@H]2CCCC[C@H]2C[C@H]1C(=O)NC(C)(C)C
ED50 [1]: 0.11 µM
ED50 [6]: 0.12 µM
ED50 [2]: 2.44 µM
ED50 [3]: 0.07 µM
ED50 [4]: 0.02 µM

O=C(NC1c2ccccc2C[C@H]1O)[C@H](OCc1cccc(F)c1)[C@H](O)[C@@H](O)[C@@H](OCc1cccc(F)c1)C(=O)N[C@H]1c2ccccc2C[C@H]1O (some centres undefined)
ED50 [1]: 0.53 µM
ED50 [6]: 0.95 µM
ED50 [2]: 0.21 µM
ED50 [3]: 0.18 µM
ED50 [4]: 0.06 µM
Ki [5]: 0.00713 µM

O=C(NC1c2ccccc2C[C@H]1O)[C@H](OCc1ccc(F)c(F)c1)[C@H](O)[C@@H](O)[C@@H](OCc1ccc(F)c(F)c1)C(=O)N[C@H]1c2ccccc2C[C@H]1O (some centres undefined)
ED50 [1]: 1.3 µM
ED50 [6]: 0.16 µM
ED50 [2]: 0.3 µM
ED50 [3]: 1.05 µM
ED50 [4]: 0.13 µM
Ki [5]: 0.0039 µM

O=C(NC1c2ccccc2C[C@H]1O)[C@H](OCc1cc(F)ccc1F)[C@H](O)[C@@H](O)[C@@H](OCc1cc(F)ccc1F)C(=O)N[C@H]1c2ccccc2C[C@H]1O (some centres undefined)
ED50 [1]: 0.71 µM
ED50 [6]: 0.08 µM
ED50 [2]: 0.1 µM
ED50 [3]: 0.16 µM
ED50 [4]: 0.02 µM
Ki [5]: 0.00329 µM

CNC(=O)[C@@H](NC(=O)[C@H](OCc1ccc(F)cc1)[C@H](O)[C@@H](O)[C@@H](OCc1ccc(F)cc1)C(=O)N[C@H](C(=O)NC)C(C)C)C(C)C
ED50 [1]: 0.97 µM
ED50 [6]: 3.65 µM
ED50 [2]: 1.32 µM
ED50 [3]: 7.82 µM
ED50 [4]: 1.17 µM
Ki [5]: 0.00179 µM

O=C(NC1c2ccccc2C[C@H]1O)[C@H](OCc1cc(F)cc(F)c1)[C@H](O)[C@@H](O)[C@@H](OCc1cc(F)cc(F)c1)C(=O)N[C@H]1c2ccccc2C[C@H]1O (some centres undefined)
ED50 [1]: 1.06 µM
ED50 [6]: 0.09 µM
ED50 [2]: 0.24 µM
ED50 [3]: 0.23 µM
ED50 [4]: 0.05 µM
Ki [5]: 0.005 µM

CNC(=O)[C@@H](NC(=O)[C@H](OCc1ccccc1F)[C@H](O)[C@@H](O)[C@@H](OCc1ccccc1F)C(=O)N[C@H](C(=O)NC)C(C)C)C(C)C
ED50 [1]: 7.45 µM
ED50 [6]: 0.63 µM
ED50 [2]: 1.15 µM
ED50 [3]: 9.34 µM
ED50 [4]: 0.28 µM
Ki [5]: 0.00192 µM

CNC(=O)[C@@H](NC(=O)[C@H](OCc1ccc(F)c(F)c1)[C@H](O)[C@@H](O)[C@@H](OCc1ccc(F)c(F)c1)C(=O)N[C@H](C(=O)NC)C(C)C)C(C)C
ED50 [1]: 1.22 µM
ED50 [6]: 0.81 µM
ED50 [2]: 0.85 µM
ED50 [3]: 2.84 µM
ED50 [4]: 0.67 µM
Ki [5]: 0.00198 µM

CC(C)c1nc(CN(C)C(=O)N[C@H](C(=O)N[C@@H](Cc2ccccc2)C[C@H](O)[C@H](Cc2ccccc2)NC(=O)OCc2cncs2)C(C)C)cs1
ED50 [1]: 2.47 µM
ED50 [6]: 0.41 µM
ED50 [2]: 0.15 µM
ED50 [3]: 0.98 µM
ED50 [4]: 0.06 µM
